In ChEMBL document CHEMBL5653631, “A Potent and Selective ULK1 Inhibitor Suppresses Autophagy and Sensitizes Cancer Cells to Nutrient Stress” (iScience, 2018) one finds fold change (FC) and inhibition data, which are given here for three compounds.

In test [1] the target is Calcium/calmodulin-dependent protein kinase kinase 1 (Homo sapiens) (UniProt Q8N5S9). Description: Inhibition of human recombinant CaMKK1 at 40 nM related to control ULK1.
Test [2] deals with Cyclin-dependent kinase 9 (Homo sapiens) (UniProt P50750). The test can be described thus: Inhibition of human recombinant CDK9 at 500 nM in presence of ATP by radiometric assay relative to control.
The target of test [3] is Protein kinase C eta type (Homo sapiens) (UniProt P24723). Description: Inhibition of human recombinant PKCH at 500 nM in presence of ATP by radiometric assay relative to control.
In test [4] the target is T1, Bone morphogenetic protein receptor type-2 (Homo sapiens) (UniProt Q13873).
T1 sequence (whole entry): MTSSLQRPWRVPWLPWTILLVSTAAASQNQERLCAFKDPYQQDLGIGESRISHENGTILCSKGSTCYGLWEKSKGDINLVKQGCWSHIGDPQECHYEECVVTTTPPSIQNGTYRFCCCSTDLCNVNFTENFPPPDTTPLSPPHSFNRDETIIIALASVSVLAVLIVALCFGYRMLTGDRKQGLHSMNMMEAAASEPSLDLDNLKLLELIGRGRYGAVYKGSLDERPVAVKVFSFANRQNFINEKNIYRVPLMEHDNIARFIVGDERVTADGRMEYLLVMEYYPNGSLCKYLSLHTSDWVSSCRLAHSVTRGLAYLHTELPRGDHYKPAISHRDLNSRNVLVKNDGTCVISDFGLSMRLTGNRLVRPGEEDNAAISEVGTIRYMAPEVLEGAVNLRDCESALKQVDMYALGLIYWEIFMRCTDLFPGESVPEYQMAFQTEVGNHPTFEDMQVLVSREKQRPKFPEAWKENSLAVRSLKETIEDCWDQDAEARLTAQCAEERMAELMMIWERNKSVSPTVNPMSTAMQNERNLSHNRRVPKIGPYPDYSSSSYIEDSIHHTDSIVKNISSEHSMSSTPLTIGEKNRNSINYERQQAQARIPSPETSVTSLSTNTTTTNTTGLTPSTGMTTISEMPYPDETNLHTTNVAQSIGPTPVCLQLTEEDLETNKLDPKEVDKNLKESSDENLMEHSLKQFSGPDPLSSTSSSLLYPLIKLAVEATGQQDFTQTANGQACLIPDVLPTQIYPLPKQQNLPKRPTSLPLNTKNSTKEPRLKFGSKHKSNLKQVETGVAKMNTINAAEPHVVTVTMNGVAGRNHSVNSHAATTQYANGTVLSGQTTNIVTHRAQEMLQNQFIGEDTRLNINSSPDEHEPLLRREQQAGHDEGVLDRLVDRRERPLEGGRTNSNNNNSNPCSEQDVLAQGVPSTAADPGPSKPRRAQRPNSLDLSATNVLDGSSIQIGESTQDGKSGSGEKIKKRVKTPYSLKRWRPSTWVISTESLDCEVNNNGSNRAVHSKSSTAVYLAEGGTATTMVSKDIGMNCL
Description: Inhibition of human recombinant BMPR2 at 500 nM related to control ULK1.

Test [5] concerns the target T2, Serine/threonine-protein kinase BRSK1 (Homo sapiens) (UniProt Q8TDC3).
T2 sequence (whole entry): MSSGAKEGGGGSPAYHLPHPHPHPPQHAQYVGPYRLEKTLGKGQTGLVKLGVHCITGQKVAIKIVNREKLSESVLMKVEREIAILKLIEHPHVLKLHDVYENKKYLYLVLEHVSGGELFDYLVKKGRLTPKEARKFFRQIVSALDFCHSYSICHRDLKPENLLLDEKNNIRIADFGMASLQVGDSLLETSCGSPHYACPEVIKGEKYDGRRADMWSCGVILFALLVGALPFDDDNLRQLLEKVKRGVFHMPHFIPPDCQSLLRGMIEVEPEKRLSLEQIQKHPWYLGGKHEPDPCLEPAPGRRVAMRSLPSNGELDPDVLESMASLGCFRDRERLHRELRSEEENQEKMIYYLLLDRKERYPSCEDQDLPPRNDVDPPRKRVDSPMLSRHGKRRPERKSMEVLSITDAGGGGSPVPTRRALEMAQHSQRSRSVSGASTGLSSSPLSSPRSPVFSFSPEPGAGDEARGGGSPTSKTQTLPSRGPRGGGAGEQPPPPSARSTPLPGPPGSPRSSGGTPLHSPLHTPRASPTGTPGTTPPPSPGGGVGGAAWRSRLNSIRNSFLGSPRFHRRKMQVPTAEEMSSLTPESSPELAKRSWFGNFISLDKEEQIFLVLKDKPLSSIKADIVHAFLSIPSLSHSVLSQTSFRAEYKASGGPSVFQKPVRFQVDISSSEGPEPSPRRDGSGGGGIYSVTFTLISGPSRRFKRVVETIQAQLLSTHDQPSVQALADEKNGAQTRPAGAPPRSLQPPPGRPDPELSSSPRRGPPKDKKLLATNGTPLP
The test can be described thus: Inhibition of human recombinant BRSK1 at 500 nM related to control ULK1. In outline:
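Recombinant human kinase panel (327 kinases) run as radiometric activity assays, each kinase in duplicate at one compound concentration. Activity remaining expressed relative to vehicle control; percent inhibition taken as 100% minus % activity remaining.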

Test [6] has as its target T3, Eukaryotic elongation factor 2 kinase (Homo sapiens) (UniProt O00418).
T3 sequence (whole entry): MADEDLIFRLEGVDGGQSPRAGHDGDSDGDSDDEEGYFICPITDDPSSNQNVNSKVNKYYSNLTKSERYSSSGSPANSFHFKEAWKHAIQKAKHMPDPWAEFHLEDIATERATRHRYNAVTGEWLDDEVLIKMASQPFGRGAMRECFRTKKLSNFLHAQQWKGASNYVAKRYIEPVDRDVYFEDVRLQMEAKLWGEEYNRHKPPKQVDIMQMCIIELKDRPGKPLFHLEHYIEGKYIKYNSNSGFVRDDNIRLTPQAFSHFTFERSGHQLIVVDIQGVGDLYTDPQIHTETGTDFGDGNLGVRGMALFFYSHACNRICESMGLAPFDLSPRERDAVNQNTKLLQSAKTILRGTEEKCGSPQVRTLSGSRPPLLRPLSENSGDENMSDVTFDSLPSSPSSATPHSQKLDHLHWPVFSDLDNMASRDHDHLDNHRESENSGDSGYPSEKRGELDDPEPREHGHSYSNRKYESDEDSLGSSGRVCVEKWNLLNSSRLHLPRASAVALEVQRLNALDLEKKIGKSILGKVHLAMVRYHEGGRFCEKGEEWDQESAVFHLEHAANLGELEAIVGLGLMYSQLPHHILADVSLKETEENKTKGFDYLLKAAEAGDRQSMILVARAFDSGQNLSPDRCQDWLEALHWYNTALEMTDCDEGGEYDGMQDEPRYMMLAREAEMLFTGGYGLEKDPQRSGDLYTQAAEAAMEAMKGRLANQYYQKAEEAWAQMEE
Description: Inhibition of human recombinant eEF2K at 15 nM related to control ULK1.

Test [7] has as its target Maternal embryonic leucine zipper kinase (Homo sapiens) (UniProt Q14680). Description: Inhibition of human recombinant MELK at 15 nM in presence of ATP by radiometric assay relative to control.
The target in test [8] is Insulin receptor-related protein (Homo sapiens) (UniProt P14616). The test can be described thus: Inhibition of human recombinant IRR at 15 nM in presence of ATP by radiometric assay relative to control.
Sequence of Insulin receptor-related protein (Homo sapiens) (P14616 27-742 limits assumed): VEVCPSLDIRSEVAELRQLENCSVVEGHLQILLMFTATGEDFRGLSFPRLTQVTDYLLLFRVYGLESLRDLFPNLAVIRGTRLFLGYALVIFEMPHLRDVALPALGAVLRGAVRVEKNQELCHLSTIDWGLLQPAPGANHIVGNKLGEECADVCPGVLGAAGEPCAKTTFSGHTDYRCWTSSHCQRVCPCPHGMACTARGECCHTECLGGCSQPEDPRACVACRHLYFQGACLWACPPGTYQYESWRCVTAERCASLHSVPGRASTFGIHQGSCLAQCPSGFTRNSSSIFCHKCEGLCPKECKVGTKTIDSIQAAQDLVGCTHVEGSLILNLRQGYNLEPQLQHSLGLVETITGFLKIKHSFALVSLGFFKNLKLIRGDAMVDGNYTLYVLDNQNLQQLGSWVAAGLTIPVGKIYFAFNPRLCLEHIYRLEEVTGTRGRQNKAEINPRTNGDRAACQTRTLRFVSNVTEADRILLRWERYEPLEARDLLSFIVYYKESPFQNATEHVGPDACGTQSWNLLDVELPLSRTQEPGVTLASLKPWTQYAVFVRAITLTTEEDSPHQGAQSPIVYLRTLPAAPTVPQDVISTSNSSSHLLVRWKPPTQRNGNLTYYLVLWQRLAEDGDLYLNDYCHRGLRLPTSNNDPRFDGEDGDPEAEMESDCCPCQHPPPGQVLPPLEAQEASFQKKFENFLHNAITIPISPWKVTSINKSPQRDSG
Sequence of Insulin receptor-related protein (Homo sapiens) (P14616 747-1297 limits assumed): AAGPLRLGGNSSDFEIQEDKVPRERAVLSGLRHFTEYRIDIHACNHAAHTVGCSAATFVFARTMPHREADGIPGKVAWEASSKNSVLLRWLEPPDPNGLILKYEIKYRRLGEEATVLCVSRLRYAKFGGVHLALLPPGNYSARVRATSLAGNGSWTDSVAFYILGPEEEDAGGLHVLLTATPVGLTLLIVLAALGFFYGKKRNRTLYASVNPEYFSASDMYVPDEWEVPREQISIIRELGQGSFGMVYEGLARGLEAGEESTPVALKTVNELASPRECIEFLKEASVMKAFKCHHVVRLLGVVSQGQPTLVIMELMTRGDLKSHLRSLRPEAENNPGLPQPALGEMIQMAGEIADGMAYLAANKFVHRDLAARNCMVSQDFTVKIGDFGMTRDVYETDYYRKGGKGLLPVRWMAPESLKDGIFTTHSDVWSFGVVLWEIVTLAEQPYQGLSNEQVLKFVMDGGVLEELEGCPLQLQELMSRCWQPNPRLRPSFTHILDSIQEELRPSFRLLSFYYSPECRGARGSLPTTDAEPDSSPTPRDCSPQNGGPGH

Sequence of Protein kinase C eta type (Homo sapiens) (P24723 whole entry): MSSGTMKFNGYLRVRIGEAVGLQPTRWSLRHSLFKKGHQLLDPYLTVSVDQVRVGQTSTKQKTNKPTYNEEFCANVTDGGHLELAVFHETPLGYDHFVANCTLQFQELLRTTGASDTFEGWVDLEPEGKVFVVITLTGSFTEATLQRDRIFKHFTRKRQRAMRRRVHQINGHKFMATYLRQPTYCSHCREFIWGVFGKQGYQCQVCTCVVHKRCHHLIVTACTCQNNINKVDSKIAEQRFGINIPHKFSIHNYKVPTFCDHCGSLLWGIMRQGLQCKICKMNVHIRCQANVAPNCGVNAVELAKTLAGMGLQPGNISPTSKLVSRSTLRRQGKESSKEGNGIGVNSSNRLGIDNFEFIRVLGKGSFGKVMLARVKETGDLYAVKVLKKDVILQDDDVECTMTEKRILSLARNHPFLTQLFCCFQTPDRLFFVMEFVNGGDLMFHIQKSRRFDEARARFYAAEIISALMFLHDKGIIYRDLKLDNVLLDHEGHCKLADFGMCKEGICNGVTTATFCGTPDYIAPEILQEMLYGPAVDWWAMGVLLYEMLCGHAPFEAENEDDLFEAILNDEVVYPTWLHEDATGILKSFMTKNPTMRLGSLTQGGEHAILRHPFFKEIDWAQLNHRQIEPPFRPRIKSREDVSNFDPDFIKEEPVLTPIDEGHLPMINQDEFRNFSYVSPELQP
Sequence of Maternal embryonic leucine zipper kinase (Homo sapiens) (Q14680 whole entry, looked up): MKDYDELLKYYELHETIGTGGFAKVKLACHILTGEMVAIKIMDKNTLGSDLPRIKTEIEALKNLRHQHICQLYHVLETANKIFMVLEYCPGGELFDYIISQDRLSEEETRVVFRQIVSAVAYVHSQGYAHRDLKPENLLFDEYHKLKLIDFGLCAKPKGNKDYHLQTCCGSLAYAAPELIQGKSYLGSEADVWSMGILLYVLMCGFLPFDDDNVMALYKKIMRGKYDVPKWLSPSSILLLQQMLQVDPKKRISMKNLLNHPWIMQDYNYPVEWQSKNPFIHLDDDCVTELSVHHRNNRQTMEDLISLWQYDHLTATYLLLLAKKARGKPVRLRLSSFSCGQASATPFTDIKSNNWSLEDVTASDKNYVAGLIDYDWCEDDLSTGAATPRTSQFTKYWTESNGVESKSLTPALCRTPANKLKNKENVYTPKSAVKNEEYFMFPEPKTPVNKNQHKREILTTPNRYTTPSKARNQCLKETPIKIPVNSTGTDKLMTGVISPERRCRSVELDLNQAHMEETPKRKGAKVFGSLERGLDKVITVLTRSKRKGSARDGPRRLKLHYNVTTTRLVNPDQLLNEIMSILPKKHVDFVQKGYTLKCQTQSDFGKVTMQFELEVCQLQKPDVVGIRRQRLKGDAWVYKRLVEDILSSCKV
Sequence of Calcium/calmodulin-dependent protein kinase kinase 1 (Homo sapiens) (Q8N5S9 whole entry, looked up): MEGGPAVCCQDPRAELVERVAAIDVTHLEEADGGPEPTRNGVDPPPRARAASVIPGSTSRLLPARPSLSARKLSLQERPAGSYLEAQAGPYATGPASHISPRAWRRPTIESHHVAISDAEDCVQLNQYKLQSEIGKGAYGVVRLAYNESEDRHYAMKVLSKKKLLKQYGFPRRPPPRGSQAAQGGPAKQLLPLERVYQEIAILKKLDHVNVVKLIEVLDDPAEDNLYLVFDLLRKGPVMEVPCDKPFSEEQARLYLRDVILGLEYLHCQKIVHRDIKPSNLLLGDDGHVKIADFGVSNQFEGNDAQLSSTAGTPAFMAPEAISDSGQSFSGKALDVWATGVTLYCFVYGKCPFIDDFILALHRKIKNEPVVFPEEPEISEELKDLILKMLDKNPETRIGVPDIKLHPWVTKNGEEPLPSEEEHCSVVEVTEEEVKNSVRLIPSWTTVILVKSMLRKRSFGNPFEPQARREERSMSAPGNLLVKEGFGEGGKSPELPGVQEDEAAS
Sequence of Cyclin-dependent kinase 9 (Homo sapiens) (P50750 whole entry): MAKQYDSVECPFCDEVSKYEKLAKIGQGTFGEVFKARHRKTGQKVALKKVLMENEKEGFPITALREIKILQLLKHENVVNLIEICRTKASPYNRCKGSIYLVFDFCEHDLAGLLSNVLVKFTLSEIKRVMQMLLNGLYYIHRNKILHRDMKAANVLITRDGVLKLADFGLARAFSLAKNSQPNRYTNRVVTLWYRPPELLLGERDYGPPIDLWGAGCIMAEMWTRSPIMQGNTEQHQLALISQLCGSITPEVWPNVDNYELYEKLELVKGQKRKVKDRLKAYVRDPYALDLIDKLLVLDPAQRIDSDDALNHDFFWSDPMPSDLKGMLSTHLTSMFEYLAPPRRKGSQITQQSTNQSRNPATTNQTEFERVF

As to `O=C(N[C@@H](C1CC1)C(F)(F)F)c1cc(-c2cnn3cc(-c4ccc(F)cc4)cnc23)cs1`, in test [1], the fold change (FC) is 0.
For `CNC(=O)c1ccccc1Oc1nc(Nc2cc(OC)c(OC)c(OC)c2)ncc1Br`, the inhibition in test [2] amounted to 3%; in test [3] it was 7%. For the same compound, the results for the fold change (FC) in test [4] and in test [5] were 0 and 0.03, respectively.
As for `CC(C)[C@H](NC(=O)c1cc(-c2cnn3cc(-c4ccc(OCCN5CCCCC5)cc4)cnc23)cs1)C(F)(F)F`, in test [6], the fold change (FC) is 0.11. Further, the inhibition in test [7] was 67%; in test [8], 2%.
